Bioassay records: PubChem, The Scripps Research Institute Molecular Screening Center
Rows were chosen to be rich in hits. Some 0.7% of all compounds tested hit in one or more screens of this group.
proCasp3 act: activates human procaspase-3; P42574; recombinant procaspase-3 D3A, Ac-DEVD-pNA absorbance 405 nm; activation, % at 8.5 µM; 330,000 tested, 0.11% active; AID 463141;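 active = activation above the mean of all tested compounds plus 3 SD, cut at about 21% in these data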;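 note: 0% = DMSO alone and 100% = DMSO wells spiked with extra 5 µM PC-3 D3A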
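Test system: Procaspase-3 D3A mutant, all three cleavage aspartates alanine | Dosing: Single dose, 8.5 µM nominal compound, 0.8% DMSO | Schedule: 1 h preincubation, 2 h reaction | Technique: 405 nm absorbance of p-nitroaniline, reads at 0 and 120 min | Repeats: One well per compound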
GAA850 FXN act: increases GAA850 frataxin promoter reporter activity; AID 540364; HEK293 lucGAA850 FXN promoter luciferase reporter, 24 h; percent of 10 µM SAHA response; 360,000 tested, 0.56% active; activation, % at 6 µM;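 active = activation above the average of all compounds screened plus 3 SD, cutoff fixed separately per campaign, cut at about 7.5% in these data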;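 note: 0% = DMSO wells and 100% = 10 µM SAHA wells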
procasp7 counter: counter-screen for procaspase-3 activators: activators of human procaspase-7; P55210; recombinant procaspase-7, Ac-DEVD-pNA absorbance 405 nm; D23A/D198A/D206A triple mutant, cannot self-cleave; scale: DMSO 0, 5 µM enzyme 100; activation, % at 8.5 µM; 330,000 tested, 0.093% active; AID 463210;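 active = percent activation above the screen-wide mean plus 3 SD, cut at about 25% in these data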
Target sequence (P55210 whole entry D23A/D198A/D206A): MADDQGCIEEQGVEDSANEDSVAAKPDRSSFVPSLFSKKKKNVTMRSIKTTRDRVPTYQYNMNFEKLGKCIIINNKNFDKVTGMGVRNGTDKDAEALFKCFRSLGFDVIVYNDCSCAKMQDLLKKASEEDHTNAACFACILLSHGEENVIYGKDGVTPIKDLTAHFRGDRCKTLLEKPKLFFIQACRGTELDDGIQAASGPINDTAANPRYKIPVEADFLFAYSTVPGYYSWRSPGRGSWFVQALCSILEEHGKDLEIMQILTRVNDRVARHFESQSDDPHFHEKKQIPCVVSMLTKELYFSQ
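System: Procaspase-7 triple mutant (PC-7 D3A); measure: % activation from two-timepoint absorbance difference, scaled to controls; times: 1 h compound preincubation, 2 h substrate cleavage, 25 °C; also added: Ac-DEVD-pNA substrate, 400 µM as added; measured by: Epi-absorbance of released pNA at 405 nm, two timepoints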
procasp7 triplic: activates human procaspase-7, counter-screen for procaspase-3 activators; shares compounds with proCasp3 act; recombinant procaspase-7, Ac-DEVD-pNA absorbance; asp23/198/206-to-Ala mutant, cannot self-cleave; activation, % at 8.5 µM; 210 tested, under 10 active;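 active = mean activation above a set limit taken from an earlier procaspase-7 screen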;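 note: 0% = DMSO wells and 100% = DMSO plus 5 µM procaspase-7 enzyme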
proCasp3 confirm: procaspase-3 (human) activation, confirmed. shares compounds with proCasp3 act. recombinant PC-3 D3A, Ac-DEVD-pNA absorbance 405 nm; 100% is higher-enzyme control. activation, % at 8.5 µM. 210 tested, 10% active;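 active = mean activation above a set limit carried over from the earlier primary screen, cut at about 22% in these data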
Starred values were filed as active, the others as inactive; nt = no result given.

SMILES	proCasp3 act	GAA850 FXN act	procasp7 counter	procasp7 triplic	proCasp3 confirm
O=C(CCNS(=O)(=O)c1cccc2nsnc12)N1CC(=O)N(CCc2ccccc2)C(=O)C1	24*	-2	11	2	5
COCCN(C(=O)CSCC(=O)Nc1ccc(C)cc1)c1c(N)n(CC(C)C)c(=O)[nH]c1=O	61*	1	5	2	5
Cc1c(NC(=O)c2ccc(S(=O)(=O)Nc3ccccc3F)cc2)c(=O)n(-c2ccccc2)n1C	-1	0	1	nt	nt
Cc1ccc(OCC(=O)NC2CCS(=O)(=O)C2)c([N+](=O)[O-])n1 (stereo unspecified)	21*	1	-4	4	5
Cc1cccc(C)c1NC(=O)CN(C)C(=O)Cc1cccc(C(F)(F)F)c1	9	-6	6	nt	nt
CCOC(=O)c1ccc(N/C=C/C(=O)c2ccc(OC)c(OC)c2)cc1	25*	-1	1	-6	5
Oc1ccc(Nc2nc(-c3cccnc3)cs2)cc1	-3	9.0*	-4	nt	nt
COC(=O)C1C(O)=C(C=Nc2ccccc2)C(=O)CC1(C)C (stereo unspecified)	4	0	6	nt	nt
CCOC(=O)c1cc(CC)sc1NC(=O)CN1C(=O)C(=O)N(CC(C)C)C1=O	-5	0	-3	nt	nt
CC(=O)NCCCc1nc2ccccc2n1Cc1cc(C)ccc1C	-5	1	-1	nt	nt
Cc1ccc(NC(=O)C2CC(=O)N(C(C)C)C2)cc1C (stereo unspecified)	0	-1	-1	nt	nt
CCOc1ccccc1NC(=O)c1ccc(NC(=O)C2CCCO2)cc1 (stereo unspecified)	5	-1	6	nt	nt
Nc1[nH]nc2nc3ccccc3cc12	-1	3	-3	nt	nt
COc1ccc(C(=O)N/N=C/c2ccccn2)cc1OC	3	1	-5	nt	nt
CC(C)(C)c1ccc(/C=N/Nc2ccc(C(=O)O)cc2)cc1	-7	-10	1	nt	nt
C=CCn1c(O)c(N=NC(=S)Nc2cccc(OC)c2)c2ccccc21	34*	-1	-8	-6	6
Cc1ccc(N2N=C(c3ccc(F)cc3)CC2c2ccco2)cc1 (stereo unspecified)	-13	0	-8	nt	nt
c1coc(CSSCc2ccco2)c1	0	4	-7	nt	nt
Cc1ccc(-c2cc(C(F)(F)F)c(C#N)c(SCCC#N)n2)o1	22*	3	12	41*	52*
N#CC(C#N)=Cc1cnc(N2CCN(c3ccccc3)CC2)s1	1	2	2	nt	nt
COc1ccccc1OCCCCNC(C)(C)C	26*	2	8	2	2
Cc1cc2c(=O)n(Cc3ccco3)c(SCC(=O)c3ccc(Cl)s3)nc2s1	-6	-1	-2	nt	nt
CCOCC(=O)Nc1c(C(=O)Nc2ccc3c(c2)OCCO3)oc2ccccc12	3	4	7	nt	nt
CCCNC(=O)c1c(N)n(-c2ccc3c(c2)OCO3)c2nc3ccccc3nc12	4	-1	5	nt	nt
COc1ccc(CCN(C)C2CCCN(C(=O)Cn3cnnn3)C2)cc1OC (stereo unspecified)	-2	2	-12	nt	nt
SMILES	proCasp3 act	GAA850 FXN act	procasp7 counter	procasp7 triplic	proCasp3 confirm
O=C(O)c1cc2cc(Oc3ccccc3)ccc2[nH]1	-5	3	6	nt	nt
CC(=O)NCCc1nc2ccccc2n1Cc1ccc(C)cc1	29*	0	2	1	8
CN(C1CC(C)(C)NC(C)(C)C1)S(=O)(=O)CC12CCC(CC1=O)C2(C)C (stereo unspecified)	-8	4	0	nt	nt
c1ccc(-c2n[nH]c(-c3ccccn3)n2)cc1	-6	4	10	nt	nt
C=CCNC(=O)COC(=O)c1c2c(nc3ccccc13)CCC2	3	0	-7	nt	nt
C[C@H]1CN([C@@H](C)CO)C(=O)CCCn2cc(nn2)CO[C@@H]1CN(C)S(=O)(=O)c1ccc(Oc2ccccc2)nc1	nt	-1	nt	nt	nt
Nc1ncc(Br)cc1N=Cc1ccccc1	2	9.9*	-7	nt	nt
CCOC(=O)Cn1c(=NC(=O)c2cc(-c3cccs3)nc3ccccc23)sc2cc(S(N)(=O)=O)ccc21	-4	0	-11	nt	nt
